The values below come from ChEMBL document CHEMBL1781992, “A novel monocarbonyl analogue of curcumin, (1E,4E)-1,5-bis(2,3-dimethoxyphenyl)penta-1,4-dien-3-one, induced cancer cell H460 apoptosis via activation of endoplasmic reticulum stress signaling pathway” (J Med Chem, 2011).

Assay [1] concerns NCI-H460. As to the kind of experiment: Cytotoxicity against human NCI-H460 cells after 72 hrs by MTT assay. The assay is classed as functional, cell-based. The settings on record: NCI-H460, 72 h. In short, it runs like this: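 H460 cells grown in RPMI 1640 with 5% FBS at 37 °C, 10% CO2, treated 24 h after seeding. Compounds in DMSO diluted into medium at final 100, 33.3, 11.1 and 3.7 μg/mL for 72 h. MTT (5 mg/mL in 0.9% NaCl) added for 3 h, formazan dissolved in DMSO and read at 570 nm; IC50 derived.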
A general note: Tetrazolium assays rely on reduction of a dye to a coloured formazan, in cell work by metabolically active cells.

For assay [2], the target named is Transcription factor Jun (Homo sapiens) (UniProt P05412). As to the kind of experiment: Induction of c-Jun phosphorylation in human NCI-H460 cells at 20 uM after 12 hrs by Western blot analysis. The assay is classed as cell-based. The method in brief:
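H460 cells cultured in RPMI 1640 with 5% heat-inactivated FBS at 37 C, 10% CO2; exposed to 20 μM for a time course. Lysed at 0 C in Tris-HCl pH 7.4 buffer with NP40, SDS, and protease/phosphatase inhibitors. Phospho-c-Jun detected by Western blot with chemiluminescence, actin as loading control; band density quantified.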
(In general: In western blotting, separated proteins are transferred to a membrane and probed.)

Assay [3] concerns NCI-H460. As to the kind of experiment: Induction of apoptosis in human NCI-H460 cells assessed as viable cells at 20 uM after 6 hrs by annexinV-propidium iodide staining based flow cytometric analysis relative to control. The conditions noted are these: NCI-H460, 6 h, read-out: Activity. It is filed as functional. The method in brief:
(§1)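 H460 cells plated for 6 h, then treated with 5, 10 or 20 μM. Cells washed, trypsin-EDTA detached and resuspended in PBS, then stained with annexin V and propidium iodide plus RNase and 0.1% Triton X-100 for 30 min at 37 °C before flow cytometry. Figure legend gives 6 h incubation.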
For orientation: Flow cytometry measures light scatter and fluorescence of single cells or particles in a stream.

Assay [4] concerns NCI-H460. As to the kind of experiment: Induction of apoptosis in human NCI-H460 cells assessed as early apoptotic cells at 20 uM after 6 hrs by annexinV-propidium iodide staining based flow cytometric analysis relative to control. The assay is classed as functional. In short, it runs like this:
as §1

For assay [5], the system named is NCI-H460. Description: Induction of apoptosis in human NCI-H460 cells at 20 uM after 6 hrs by flow cytometric analysis. It is filed as functional. In short, it runs like this:
as §1

For assay [6], the system named is NCI-H460. As to the kind of experiment: Induction of apoptosis in human NCI-H460 cells assessed as non-viable necrotic cells at 10 uM after 6 hrs by annexinV-propidium iodide staining based flow cytometric analysis relative to control. It is filed as functional. The method in brief: as §1
Assay [7] relates to NCI-H460. Description: Induction of apoptosis in human NCI-H460 cells assessed as early apoptotic cells at 5 uM after 6 hrs by annexinV-propidium iodide staining based flow cytometric analysis relative to control. The assay is classed as functional. The method in brief: as §1
Assay [8] has as its system NCI-H460. Description: Induction of XBP-1 protein expression level in human NCI-H460 cells at 5 to 20 uM after 6 hrs by Western blot analysis. The assay is classed as functional, cell-based. The method in brief:
(§2)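 H460 cells exposed to 20 μM for varying times, or to a range of concentrations for 6 h. ATF-4 and XBP-1 protein measured by Western blot with actin as loading control.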

Assay [9] deals with NCI-H460. As to the kind of experiment: Induction of apoptosis in human NCI-H460 cells assessed as viable cells at 5 uM after 6 hrs by annexinV-propidium iodide staining based flow cytometric analysis relative to control. The conditions noted are these: NCI-H460, 6 h, read-out: Activity. It is filed as functional. In short, it runs like this:
as §1

The subject of assay [10] is NCI-H460. Description: Cytotoxicity against human NCI-H460 cells assessed as reduction of cell viability at 5 to 30 uM after 24 hrs by CellTiter-Glo analysis. It is filed as functional, cell-based. The method in brief: (§3)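 H460 cells (5 × 10^3/well) seeded overnight, then given fresh medium containing compound from DMSO stock (final 5, 10, 20 μM; 2.5–30 μM in the figure) for 24 h. Viability measured with CellTiter-Glo and expressed as percent of vehicle-treated cells; Student's t test.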

The test system of assay [11] is NCI-H460. As to the kind of experiment: Induction of apoptosis in human NCI-H460 cells assessed as non-viable necrotic cells at 5 uM after 6 hrs by annexinV-propidium iodide staining based flow cytometric analysis relative to control. It is filed as functional. In short, it runs like this: as §1
Assay [12] deals with NCI-H460. Description: Induction of apoptosis in human NCI-H460 cells assessed as early apoptotic cells at 10 uM after 6 hrs by annexinV-propidium iodide staining based flow cytometric analysis relative to control. The assay is classed as functional. The method in brief:
as §1

Assay [13] relates to NCI-H460. Description: Induction of CHOP protein expression in human NCI-H460 cells at 20 uM after 6 to 24 hrs by Western blot analysis. The assay is classed as functional, cell-based. The method in brief:
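H460 cells treated for 6–24 h, or across a range of concentrations. CHOP protein measured by Western blot, densitometry expressed as percent of control; Student's t test.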

Assay [14] has as its system NCI-H460. As to the kind of experiment: Induction of apoptosis in human NCI-H460 cells assessed as non-viable necrotic cells at 20 uM after 6 hrs by annexinV-propidium iodide staining based flow cytometric analysis relative to control. It is filed as functional. In short, it runs like this: as §1
Assay [15] has as its system NCI-H460. As to the kind of experiment: Induction of ATF-4 protein expression level in human NCI-H460 cells at 5 to 20 uM after 6 hrs by Western blot analysis. The assay is classed as functional, cell-based. In short, it runs like this:
as §2

Assay [16] concerns NCI-H460. Description: Induction of GRP78 protein expression in human NCI-H460 cells at 5 to 20 uM after 3 hrs by Western blot analysis. It is filed as functional, cell-based. In short, it runs like this:
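H460 cells treated for 3 h; GRP78 protein detected by Western blot with actin as loading control.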

Assay [17] deals with NCI-H460. Description: Induction of apoptosis in human NCI-H460 cells assessed as activation of caspase 3 activity at 20 uM after 24 hrs by Western blot analysis. It is filed as functional, cell-based.
In assay [18] the test system is NCI-H460. Description: Induction of apoptosis in human NCI-H460 cells assessed as late apoptotic cells at 10 uM after 6 hrs by annexinV-propidium iodide staining based flow cytometric analysis relative to control. It is filed as functional. The method in brief: as §1
Assay [19] concerns NCI-H460. As to the kind of experiment: Induction of apoptosis in human NCI-H460 cells assessed as activation of caspase 9 activation at 20 uM after 24 hrs by Western blot analysis. It is filed as functional, cell-based.
For assay [20], the system named is NCI-H460. As to the kind of experiment: Induction of GRP78 mRNA expression in human NCI-H460 cells at 5 to 20 uM after 3 hrs by real time quantitative PCR analysis. The assay is classed as functional, cell-based. In short, it runs like this: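 H460 cells treated across a concentration range for 3 h. GRP78 mRNA quantified by RT-qPCR, normalized to β-actin and expressed as percent of vehicle.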

For assay [21], the system named is NCI-H460. As to the kind of experiment: Induction of apoptosis in human NCI-H460 cells assessed as late apoptotic cells at 5 uM after 6 hrs by annexinV-propidium iodide staining based flow cytometric analysis relative to control. The assay is classed as functional. In short, it runs like this:
as §1

The test system of assay [22] is NCI-H460. Description: Cytotoxicity against human NCI-H460 cells assessed as reduction of cell viability at 5 to 20 uM after 24 hrs by CellTiter-Glo analysis. It is filed as functional, cell-based. The method in brief:
as §3

Assay [23] has as its system NCI-H460. Description: Induction of apoptosis in human NCI-H460 cells assessed as late apoptotic cells at 20 uM after 6 hrs by annexinV-propidium iodide staining based flow cytometric analysis relative to control. It is filed as functional. In short, it runs like this:
as §1

Assay [24] relates to NCI-H460. Description: Decrease in p53 expression in human NCI-H460 cells at 20 uM after 12 hrs by Western blot analysis. It is filed as functional, cell-based. In short, it runs like this:
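H460 cells exposed to 20 μM for varying times, or to a range of concentrations for 12 h. Lysates made in Tris-HCl pH 7.4/NaCl/NP40/SDS buffer with protease and phosphatase inhibitors, then probed for p53 by Western blot with chemiluminescent detection; bands quantified by densitometry.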

In assay [25] the test system is NCI-H460. As to the kind of experiment: Cytotoxicity against human NCI-H460 cells assessed as cell viability at 20 uM after 24 hrs by CellTiter-Glo analysis. The conditions noted are these: NCI-H460, 24 h, read-out: Activity. The assay is classed as functional. In short, it runs like this: as §3
For assay [26], the system named is NCI-H460. Description: Induction of CHOP mRNA expression in human NCI-H460 cells at 20 uM after 12 hrs by real time quantitative PCR analysis. The assay is classed as functional, cell-based. The method in brief:
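H460 cells exposed to a concentration range for 6 or 12 h. CHOP mRNA measured by RT-PCR/qPCR and normalized to β-actin.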

The subject of assay [27] is NCI-H460. Description: Induction of apoptosis in human NCI-H460 cells at 5 to 30 uM after 24 hrs by flow cytometric analysis. It is filed as functional, cell-based.
Assay [28] has as its system NCI-H460. Description: Induction of apoptosis in human NCI-H460 cells assessed as viable cells at 10 uM after 6 hrs by annexinV-propidium iodide staining based flow cytometric analysis relative to control. The assay is classed as functional. The conditions noted are these: NCI-H460, 6 h, read-out: Activity. In short, it runs like this:
as §1

Broadly, the IC50 is the midpoint of a concentration-inhibition curve. High values mean weaker potency in that assay, low ones greater potency in that assay.

Calls of active or inactive are those of the source. No cut-off for these calls is given here.

Transcription factor Jun (Homo sapiens), sequence (P05412 whole entry): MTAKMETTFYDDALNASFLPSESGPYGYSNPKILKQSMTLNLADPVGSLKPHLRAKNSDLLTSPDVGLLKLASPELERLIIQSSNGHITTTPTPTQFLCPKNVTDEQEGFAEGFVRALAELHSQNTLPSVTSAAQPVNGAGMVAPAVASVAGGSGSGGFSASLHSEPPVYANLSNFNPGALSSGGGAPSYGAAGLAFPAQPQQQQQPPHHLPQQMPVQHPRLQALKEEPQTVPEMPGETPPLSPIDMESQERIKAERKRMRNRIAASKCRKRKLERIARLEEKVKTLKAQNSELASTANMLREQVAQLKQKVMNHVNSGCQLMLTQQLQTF

In assay [1], `CN(C)CCCOc1ccc(/C=C2\CC/C(=C\c3ccc(OCCCN(C)C)cc3)C2=O)cc1` displayed an IC50 of 8.31 µM.
On to `O=C(/C=C/c1ccccc1Br)/C=C/c1ccccc1Br`, for which inhibition in assay [1] was half-maximal at 5.78 µM (IC50).
For `COc1cc(/C=C/C(=O)CC(=O)/C=C/c2ccc(O)c(OC)c2)ccc1O` [CURCUMIN], the outcome in assay [2], in assay [8], in assay [10], in assay [13], in [15] and in assay [16] was inactive. Also, the result in assay [17], in assay [19], in [20], in assay [22], in assay [24] and in assay [26] was inactive. In addition, in assay [27], the outcome was inactive. In addition, the figures for the viability at 20 µM in [3] and in [25] were 83.6% and 70%, respectively. Also, the Activity in [4] worked out at 12.02%; in assay [5], 12.02%; in assay [6], 0.23%; in [7], 7.97%; in [11], 0.46%; in assay [12], 8.57%. The Activity in assay [14] is on record as 0.32%; in assay [18], 2.06%; in assay [21], 3.66%; in assay [23], 4.06%. In addition, in [9], the viability at 5 µM worked out at 87.9%. Further, in assay [1], the IC50 was 20.3 µM. The viability at 10 µM in assay [28] is 89.2%.
